Calls of active or inactive are those of the source. No cut-off for these calls is given here.
Experiments:
[1] = target: T1, NAD-dependent protein deacetylase sirtuin-2 (Homo sapiens) (UniProt Q8IXJ6); experiment: Inhibition of SIRT2 in human HCT116 cells assessed as increase in alpha-tubulin acetylation at 50 uM incubated for 6 hrs by DAPI staining-based laser scanning confocal microscopic analysis; format: cell-based
T1 sequence (whole entry): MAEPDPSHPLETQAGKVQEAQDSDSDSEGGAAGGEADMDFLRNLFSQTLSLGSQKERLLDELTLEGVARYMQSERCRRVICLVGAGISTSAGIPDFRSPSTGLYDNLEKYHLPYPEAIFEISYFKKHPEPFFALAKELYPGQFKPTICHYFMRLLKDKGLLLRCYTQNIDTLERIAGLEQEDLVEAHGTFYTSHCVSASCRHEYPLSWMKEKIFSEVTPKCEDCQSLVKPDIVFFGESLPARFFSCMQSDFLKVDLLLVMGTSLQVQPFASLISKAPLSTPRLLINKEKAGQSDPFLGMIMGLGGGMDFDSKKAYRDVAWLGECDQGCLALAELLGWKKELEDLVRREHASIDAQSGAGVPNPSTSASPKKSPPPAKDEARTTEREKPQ
Outline: (§1)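 HCT116 cells were seeded at 400 000 on poly-D-lysine-coated glass-bottom dishes and grown 24 h. Cells were treated with DMSO or inhibitor for 6 h at 37 °C, fixed in ice-cold methanol, and blocked in TBS/0.1% Triton X-100/5% BSA. They were stained with anti-acetyl α-tubulin (1:100, overnight, 4 °C), then Cy3 anti-mouse, and mounted with DAPI. Imaging was by confocal microscopy.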

[2] = target: T1, NAD-dependent protein deacetylase sirtuin-2 (Homo sapiens); experiment: Inhibition of SIRT2 in human HCT116 cells assessed as increase in alpha-tubulin acetylation at 25 uM incubated for 6 hrs by DAPI staining-based laser scanning confocal microscopic analysis; format: cell-based; outline: as §1
[3] = target: T2, NAD-dependent protein deacetylase sirtuin-1 (Homo sapiens) (UniProt Q96EB6); experiment: Inhibition of SIRT1 in human HCT116 cells assessed as increase in acetylated p53 K382 level at 25 uM after 6 hrs by Western blot analysis; format: cell-based
T2 sequence (whole entry): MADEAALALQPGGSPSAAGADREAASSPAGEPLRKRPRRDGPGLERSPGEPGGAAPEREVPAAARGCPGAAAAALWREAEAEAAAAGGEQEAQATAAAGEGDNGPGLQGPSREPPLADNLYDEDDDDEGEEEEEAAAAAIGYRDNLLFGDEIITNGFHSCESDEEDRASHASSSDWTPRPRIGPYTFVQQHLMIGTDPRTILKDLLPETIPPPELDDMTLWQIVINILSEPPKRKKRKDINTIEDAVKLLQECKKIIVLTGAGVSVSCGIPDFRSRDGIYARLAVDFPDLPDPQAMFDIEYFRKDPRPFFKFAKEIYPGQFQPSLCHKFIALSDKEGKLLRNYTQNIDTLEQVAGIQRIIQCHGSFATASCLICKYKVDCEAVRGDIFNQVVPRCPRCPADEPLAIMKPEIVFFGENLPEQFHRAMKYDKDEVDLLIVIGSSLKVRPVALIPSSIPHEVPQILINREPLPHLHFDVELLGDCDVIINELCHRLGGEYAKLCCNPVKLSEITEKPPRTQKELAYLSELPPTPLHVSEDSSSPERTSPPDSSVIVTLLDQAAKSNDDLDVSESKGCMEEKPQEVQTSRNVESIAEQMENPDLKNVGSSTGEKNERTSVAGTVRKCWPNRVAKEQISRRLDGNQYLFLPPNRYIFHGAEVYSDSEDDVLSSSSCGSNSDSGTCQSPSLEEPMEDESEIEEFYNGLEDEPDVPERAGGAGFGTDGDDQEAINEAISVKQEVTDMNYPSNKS

[4] = target: T3, NAD-dependent protein deacetylase sirtuin-2 (Homo sapiens, UniProt Q8IXJ6); experiment: Inhibition of recombinant human N-terminal His6-tagged/SUMO-fused SIRT2 (38 to 356 residues) expressed in Escherichia coli BL21 assessed as reduction in deacetylase activity using acetylated H3K9 as substrate preincubated for 15 mins followed by substrate addition and measured after 6 mins by UV-HPLC analysis
T3 sequence (Q8IXJ6 whole entry): T1 sequence (whole entry)

[5] = target: T4, NAD-dependent protein deacetylase sirtuin-1 (Homo sapiens, UniProt Q96EB6); experiment: Inhibition of human SIRT1 deacetylase activity using acetylated H3K9 as substrate preincubated for 15 mins followed by substrate addition and measured after 3 mins by UV-HPLC analysis
T4 sequence (Q96EB6 whole entry): T2 sequence (whole entry)

[6] = target: T5, NAD-dependent protein deacetylase sirtuin-3, mitochondrial (Homo sapiens, UniProt Q9NTG7); experiment: Inhibition of human SIRT3 assessed as reduction in deacetylase activity using acetylated H3K9 as substrate preincubated for 15 mins followed by substrate addition and measured after 15 mins by UV-HPLC analysis
T5 sequence (Q9NTG7 whole entry): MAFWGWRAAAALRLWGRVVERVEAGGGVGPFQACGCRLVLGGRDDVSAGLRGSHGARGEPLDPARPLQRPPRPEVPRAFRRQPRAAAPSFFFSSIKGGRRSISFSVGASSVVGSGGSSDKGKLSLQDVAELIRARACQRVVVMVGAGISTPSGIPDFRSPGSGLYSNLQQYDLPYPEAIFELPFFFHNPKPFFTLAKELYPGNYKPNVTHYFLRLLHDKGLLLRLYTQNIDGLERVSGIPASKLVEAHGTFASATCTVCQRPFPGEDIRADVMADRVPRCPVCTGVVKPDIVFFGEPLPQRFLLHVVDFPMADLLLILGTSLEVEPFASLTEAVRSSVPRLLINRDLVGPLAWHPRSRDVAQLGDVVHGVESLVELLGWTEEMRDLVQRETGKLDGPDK

[7] = Cytotoxicity against human HME1 cells after 72 hrs by CellTiter-Blue assay; format: cell-based
Outline: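 Cells were seeded per well (HCT116 1000; MDA-MB-231, MDA-MB-468, NCI-H23, A549, SW948 2000; MCF7, BxPC-3, HME1 3000) and left 20 h at 37 °C. Inhibitor was added at 1–100 μM final for 72 h at 37 °C. CellTiter-Blue was then added for 4 h, and fluorescence was read at ex 560/em 590 nm.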

[8] = organism: Homo sapiens; experiment: Selectivity ratio of IC50 for human SIRT1 to IC50 for recombinant human N-terminal His6-tagged/SUMO-fused SIRT2 (38 to 356 residues) expressed in Escherichia coli BL21
Outline: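 Purified human sirtuin (SIRT1 0.05 μM, SIRT2 0.2 μM) in 20 mM Tris, 1 mM NAD⁺, 1 mM DTT, pH 8.0 was preincubated with inhibitor (0.002–417 μM, duplicate, DMSO control) for 15 min at 37 °C. Acetyl-H3K9 peptide (10 μM) was then added, and the reaction ran at 37 °C (SIRT1 3 min, SIRT2 6 min; 10–18% conversion). It was quenched with HCl/acetic acid and analysed by reverse-phase HPLC with UV at 215/326 nm.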

[9] = target: T2, NAD-dependent protein deacetylase sirtuin-1 (Homo sapiens); experiment: Inhibition of SIRT1 in Trichostatin A treated human HCT116 cells assessed as increase in acetylated p53 K382 level after 6 hrs by Western blot analysis
Outline: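 HCT116 cells were seeded at 400 000 per well, grown 24 h, then cotreated with 400 nM TSA and inhibitor (25 μM, or 10–50 μM) for 6 h at 37 °C. Cells were lysed in 4% SDS buffer, pH 7.4. 50 μg of lysate was resolved by 12% SDS-PAGE and blotted for acetyl-p53 K382 antibody, with β-actin as loading control. Detection was by ECL.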

| Structure (SMILES) | inhibition [1] | inhibition [2] | inhibition [3] | IC50 [4] [µM] | IC50 [5] [µM] | IC50 [6] [µM] | Activity [7] | Ratio IC50 [8] | inhibition [9] |
| --- | --- | --- | --- | --- | --- | --- | --- | --- | --- |
| CCCNC(=S)NCCCC[C@H](NC(=O)OCc1ccccc1)C(=O)Nc1cccc(O)c1 | inactive | inactive | inactive | > 100 | > 100 | > 100 |  |  |  |
| CCCCCCCCCCCCCC(=S)NCCCC[C@H](NC(=O)OCc1ccccc1)C(=O)Nc1ccccc1 |  |  |  |  |  | > 100 | Non-Toxic |  |  |
| CNC(=S)NCCCC[C@H](NC(=O)OCc1ccccc1)C(=O)Nc1cccc(O)c1 |  |  |  | > 100 | > 100 | > 100 |  |  |  |
| CCCCCCCCCCNC(=S)NCCCC[C@H](NC(=O)OCc1ccccc1)C(=O)Nc1cccc(O)c1 | Active | Active | Active | 0.036 | 0.45 | > 100 |  | 12 | Dose-dependent effect |
| CCCCCCCCCCCCNC(=S)NCCCC[C@H](NC(=O)OCc1ccccc1)C(=O)Nc1cccc(O)c1 |  |  |  | 0.06 | 1 | > 100 |  | 17 |  |
| CCCCCNC(=S)NCCCC[C@H](NC(=O)OCc1ccccc1)C(=O)Nc1cccc(O)c1 | Active | Active | Active | 1 | 34 | > 100 |  | 34 |  |
| CCCCCCCCNC(=S)NCCCC[C@H](NC(=O)OCc1ccccc1)C(=O)Nc1cccc(O)c1 |  |  |  | 0.12 | 1 | > 100 |  | 8 |  |
| CCCCCCNC(=S)NCCCC[C@H](NC(=O)OCc1ccccc1)C(=O)Nc1ccccc1 |  |  |  | 0.64 | 30 |  |  |  |  |
| CCCCCCCCCCCCNC(=S)NCCCC[C@H](NC(=O)OCc1ccccc1)C(=O)Nc1ccccc1 |  |  |  | 0.081 | > 200 | > 200 |  |  |  |
| NC(=O)C1CCCc2c1[nH]c1ccc(Cl)cc21 (configuration not stated) |  |  | Active |  |  |  |  |  |  |
| CCCCCCCNC(=S)NCCCC[C@H](NC(=O)OCc1ccccc1)C(=O)Nc1ccccc1 |  |  |  | 0.16 | 22 |  |  |  |  |

— ChEMBL document CHEMBL4433206, “Novel Lysine-Based Thioureas as Mechanism-Based Inhibitors of Sirtuin 2 (SIRT2) with Anticancer Activity in a Colorectal Cancer Murine Model” (J Med Chem, 2019)
